From PubChem BioAssay
14-3-3 Bad inh: inhibitors of 14-3-3 zeta/Bad binding, primary screen, biochemical, TR-FRET, bovine 14-3-3 zeta; 14-3-3 protein zeta/delta (Bos taurus), P63103; TR-FRET 14-3-3zeta/Dy647-pBad peptide displacement, 1 h; inhibition, % at 21.7 µM; actives 0.71% (n = 220,000); AID 781, 2007;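 active means inhibition above about 70%, limit read from the data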
Mcl1-Noxa inh: Mcl-1/Noxa binding inhibitors, primary screen, biochemical, TR-FRET, 1536-well; Induced myeloid leukemia cell differentiation protein Mcl-1 (Homo sapiens), Q07820; TR-FRET Mcl-1/Noxa peptide binding, 2 h; inhibition, % at 21.7 µM; actives 1.5% (n = 220,000); AID 1022, 2008;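 active means compounds that cut the protein-peptide binding signal by more than 50% relative to plate controls in a single-dose test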;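 further: His-tagged Mcl-1 with rhodamine Noxa BH3 peptide and terbium anti-His antibody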
Calb biofilm kill: clotrimazole potentiators killing C. albicans biofilm, primary screen, 4-compound mixtures. C. albicans biofilm persisters + clotrimazole, fluorescence viability; primary screen in compound mixtures of four per well. actives 0.02% (n = 120,000). inhibition, % at 7.6 µM;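 active means inhibition above 30.3% in the primary screen of four-compound pools, then above 30% when the compound was retested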;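 further: compounds exposed to preformed 24 h biofilms for 48 h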
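Test system: C. albicans CAF4-2 wild-type biofilms; buffer or medium: RPMI/MOPS medium, pH 7.0; schedule: 24 h biofilm formation, then 48 h compound exposure, 37 °C; detection: Alamar Blue fluorescence; measure: percent inhibition of biofilm viability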
Mcl-1 Bim block: inhibitors of Bim peptide binding to Mcl-1, primary screen, biochemical, bead-based flow cytometry, multiplex; Induced myeloid leukemia cell differentiation protein Mcl-1 (Homo sapiens), Q07820; Bim peptide-Mcl-1 binding; inhibition, % at 10 µM; actives 0.1% (n = 190,000); in the data active means inhibition above about 40%
Mcl1 Bid PPI: Mcl-1/Bid binding inhibitors, primary screen, biochemical, TR-FRET, 1536-well; Induced myeloid leukemia cell differentiation protein Mcl-1 (Homo sapiens), Q07820; TR-FRET Mcl-1/Bid-Dy647 peptide binding; actives 0.97% (n = 220,000); AID 1021, 2008; inhibition, % at 21.7 µM;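 active means compounds that cut the binding signal by more than half at the single screening dose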;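 further: His-tagged Mcl-1 with europium anti-His antibody binding Bid BH3 peptide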
Hck Nef HTS: inhibitors of Nef-activated human Hck kinase, primary screen, biochemical, Z-Lyte FRET, 384-well, Hck-YEEI | Tyrosine-protein kinase HCK (Homo sapiens), P08631 | Recombinant Hck-YEEI plus Nef, Z-Lyte FRET kinase assay | inhibition, % at 20 µM | actives 0.68% (n = 220,000) | AID 463187, 2010;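 active means Hck-Nef kinase inhibition above about 50%, limit read from the data; inactive means inhibition below that limit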
Target sequence (P08631 whole entry, looked up): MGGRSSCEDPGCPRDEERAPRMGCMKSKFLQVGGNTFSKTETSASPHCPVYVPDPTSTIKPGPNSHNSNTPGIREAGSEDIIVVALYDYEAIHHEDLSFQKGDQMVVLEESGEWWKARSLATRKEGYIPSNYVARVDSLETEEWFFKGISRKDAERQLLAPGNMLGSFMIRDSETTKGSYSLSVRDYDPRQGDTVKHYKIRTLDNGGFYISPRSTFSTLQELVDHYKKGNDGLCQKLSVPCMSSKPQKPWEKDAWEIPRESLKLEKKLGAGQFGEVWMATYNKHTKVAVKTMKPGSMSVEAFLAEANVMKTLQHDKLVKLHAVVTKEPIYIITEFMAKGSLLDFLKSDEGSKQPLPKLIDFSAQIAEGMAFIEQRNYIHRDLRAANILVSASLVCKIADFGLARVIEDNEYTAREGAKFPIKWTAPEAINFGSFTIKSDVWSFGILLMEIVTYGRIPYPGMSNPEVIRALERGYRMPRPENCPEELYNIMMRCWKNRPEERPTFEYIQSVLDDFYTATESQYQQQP
Hits are given with their value; i = inactive; nt = not tested or not shown; [ ] = dose if it differs, or a comment. A selection: hits, their analogues and other compounds. The true share with any hit is near 3.2%.

SMILES	14-3-3 Bad inh	Mcl1-Noxa inh	Calb biofilm kill	Mcl-1 Bim block	Mcl1 Bid PPI	Hck Nef HTS
CC(/C=C1\SC(=S)N(C(C(=O)O)c2ccccc2)C1=O)=C\c1ccccc1 (stereo not drawn)	i	i	i	nt	i	74.8
Cc1ccc2oc(-c3ccc(C)c(NC(=S)NC(=O)c4cccs4)c3)nc2c1	i	i	i	i	53	i
CCc1ccc(C(CC(=O)c2ccc(Cl)cc2)C(=O)O)cc1 (stereo not drawn)	i	i	nt	i	95.5	i
COc1ccc(-c2ccc(CCC(=O)O)n2NC(=O)c2cccs2)cc1	i	i	nt	i	i	i
NCCCC[C@H](NC(=O)C1CCNCC1)c1nnc([C@@H](N)CO)o1	i	i	i	i	i	i
COc1ccc(S(=O)(=O)Nc2ccccc2Cl)cc1NC(C)=O	91.3	i	i	i	i	i
O=C(c1cccc(C(=O)N2CCN(c3ccccc3F)CC2)n1)N1CCN(c2ccccc2F)CC1	i	i	nt	i	i	i
CC(C)NCCOCCSc1ccc(Cl)cc1	82.6	i	nt	i	i	i
Cn1c2ccccc2c(=O)c2c(=O)n(C3CCCCCC3)c(C3CCCCC3)nc21	87	i	i	i	89	i
CSc1ccc(C#N)cc1NC(=O)c1cccnc1Cl	i	i	i	i	i	i
Cc1cc2nc(-c3ccc(NC(=O)C(C)C)cc3)oc2cc1C	i	i	nt	i	73	i
O=C1NNC(c2ccccc2)=N/C1=C\c1ccccc1Cl	i	i	i	nt	i	i
COc1cc(CN2CCC(C(=O)N3CCCC(C)C3)CC2)cc(Br)c1O (stereo not drawn)	79	i	nt	i	i	i
Cc1cccc(C(=O)NC2=NCCS2)c1	i	i	i	i	i	76
COC(=O)C(CC(C)C)NC(=O)c1ccc(F)cc1 (stereo not drawn)	i	i	nt	i	98.1	i
CC(CN1CCN(C)CC1)OC(=O)c1ccccc1 (stereo not drawn)	71.1	i	nt	i	i	i
COc1cc(NS(=O)(=O)c2ccc(NC(=S)NC(=O)c3ccco3)cc2)nc(OC)n1	i	i	i	nt	i	i
O=C(Nc1ccc(Oc2ccc3c(c2)C(=O)N(c2ccc(O)cc2)C3=O)cc1)c1cccs1	i	i	i	i	66	i
CN(C)CCOc1ccc(C(C)(C)c2ccccc2)cc1	i	i	i	i	65	i
CCN1CCN(C(c2cccs2)C(C)NC(=O)c2ccccc2)CC1 (stereo not drawn)	i	i	nt	i	i	i
O=C(O)CC12CC3CC(C1)CC(n1ncc(NCc4ccccc4Cl)c(Cl)c1=O)(C3)C2	i	i	i	nt	57	i
C/C=C/c1ccc(OCCCCn2cncn2)c(OC)c1	75	i	nt	i	57	i
NNc1nc2c(-c3ccc(F)cc3)nnn2c2ccccc12	i	68.6	i	i	i	i
COC(=O)c1cc(C(=O)c2ccc(Cl)cc2)n2c(=O)/c(=C\N(C)C)sc12	i	i	i	i	i	i
Cc1ccc(SCC(=O)Nc2ccc(N3CCN(C)CC3)c(F)c2)c(C)c1	i	i	i	i	i	i
SMILES	14-3-3 Bad inh	Mcl1-Noxa inh	Calb biofilm kill	Mcl-1 Bim block	Mcl1 Bid PPI	Hck Nef HTS
CCCn1c(N)c(N(CCOC)C(=O)/C=C/c2ccc(C(=O)OC)cc2)c(=O)[nH]c1=O	i	i	i	i	i	i
CCOC(=O)C1CCCCN1Cc1cccc(OC)c1OC (stereo not drawn)	76	i	nt	i	i	i
Nc1cc2sc(-c3ccc(C(=O)O)cc3)nc2cc1Cl	i	i	i	i	i	i
Cc1ccc(-n2c(=O)c3sccc3n(CC(=O)N3CCCC3)c2=O)cc1	i	i	nt	i	i	i
CN1C(=O)/C(=C2\SC(=S)N(CCCCCC(=O)O)C2=O)c2ccccc21	i	113.3	i	nt	96.0	i
CCCCCCc1cc2cc(C(=O)Nc3cccc(OC)c3)c(=O)oc2cc1O	i	i	i	i	i	53
COc1cccc(C(Nc2ccccn2)c2oc(CO)cc(=O)c2O)c1 (stereo not drawn)	i	74	i	i	i	i
O=C(CN1CCN(CCN2C(=O)c3cccc4cccc(c34)C2=O)CC1)c1ccc(F)cc1	i	i	nt	i	98	i
O=C(N/N=C/c1cccnc1)c1cccc(S(=O)(=O)Nc2cccc(Cl)c2)c1	i	i	i	i	i	i
Cc1ccc(NC(=O)NCCCN2CCOCC2)cc1	i	i	nt	i	i	i
